These results are taken from ChEMBL document CHEMBL3286225, “Novel carboline derivatives as potent antifungal lead compounds: design, synthesis, and biological evaluation” (ACS Med Chem Lett, 2014).

pIC50: −log10 of the molar value. Converted amounts (≈) assume the structure as drawn. The source made the active and inactive calls. The calls are words filed in the database; no cut-off is given here.

One series addresses CYP2C9 (Homo sapiens, UniProt P11712). As to the kind of experiment: Inhibition of CYP2C9 in human liver microsomes assessed as tolbutamide conversion to 4-hydroxy tolbutamide at 25 uM preincubated for 10 mins followed by NADPH addition measured after 15 mins by LC-MS/MS analysis relative to control. Format: ADME. Conditions: probe tolbutamide. (In general: Liver microsomes are a subcellular fraction often used to study metabolism.)

The test system of series [1] is Candida albicans. The series can be described thus: Antifungal activity against fluconazole-resistant Candida albicans 805 after 24 hrs by serial dilution method. The following applies: Candida albicans, 805, 24 h. It is filed as functional.
Series [2] has as its system Candida albicans. As to the kind of experiment: Fungicidal activity against fluconazole-resistant Candida albicans 103 assessed as growth inhibition at 4 to 32 ug/ml after 12 to 48 hrs. It is filed as functional, organism-based. Summed up:
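Time-kill: C. albicans (SC5314 or 103) inoculated at 10^5 CFU/mL, untreated or with drug (2–32 μg/mL; fluconazole 32 μg/mL reference); CFU/mL counted after 0, 12, 24 and 48 h.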

Another series has as its system Nannizzia gypsea. As to the kind of experiment: Antifungal activity against Microsporum gypseum Cmccfmza after 7 days by serial dilution method. Format: functional. The following applies: 168 h.
Series [3] concerns Candida albicans. As to the kind of experiment: Antifungal activity against fluconazole-sensitive Candida albicans SC5314 assessed as cell membrane damage at 8 ug/ml after 8 hrs by TEM analysis. Format: functional, organism-based. An outline of the steps:
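Transmission electron microscopy of C. albicans SC5314 cells exposed to 8 μg/mL drug for 8 h; untreated cells as reference; cell wall, membrane, cytoplasm and vacuole morphology inspected.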

Series [4] deals with Candida albicans. As to the kind of experiment: Antifungal activity against fluconazole-sensitive Candida albicans SC5314 assessed as change in obtusifoliol composition at 8 ug/ml after 24 hrs by GC-MS analysis relative to control. Format: functional. An outline of the steps:
(§1)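 C. albicans SC5314 exposed to 8 μg/mL for 24 h, sterols analysed by GC-MS with cholesterol internal standard; each sterol expressed as % of total sterol fraction versus no-drug control; average of three independent experiments.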

For series [5], the system named is Candida albicans. The series can be described thus: Antifungal activity against fluconazole-resistant Candida albicans 103 after 24 hrs by serial dilution method in presence of fluconazole. It is filed as functional. An outline of the steps: (§2)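 Tested in combination with fluconazole against each fluconazole-resistant C. albicans strain. Interaction was scored by fractional inhibitory concentration index (FICI): synergy at FICI ≤ 0.5, indifference at 0.5 < FICI ≤ 4, antagonism at FICI > 4.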

Series [6] has as its system Candida albicans. As to the kind of experiment: Antifungal activity against fluconazole-resistant Candida albicans 07109 after 24 hrs by serial dilution method in presence of fluconazole. Format: functional. An outline of the steps: as §2
Series [7] has as its system Candida albicans. The series can be described thus: Antifungal activity against fluconazole-resistant Candida albicans 805 after 24 hrs by serial dilution method in presence of fluconazole. It is filed as functional. Summed up: as §2
A further series deals with CYP2C19 (Homo sapiens, UniProt P33261). As to the kind of experiment: Inhibition of CYP2C19 in human liver microsomes assessed as S-mephenytoin conversion to 4'-hydroxy mephenytoin at 25 uM preincubated for 10 mins followed by NADPH addition measured after 15 mins by LC-MS/MS analysis relative to control. Format: ADME. The following applies: probe S-mephenytoin.
Chain of CYP2C19 (P33261 whole entry): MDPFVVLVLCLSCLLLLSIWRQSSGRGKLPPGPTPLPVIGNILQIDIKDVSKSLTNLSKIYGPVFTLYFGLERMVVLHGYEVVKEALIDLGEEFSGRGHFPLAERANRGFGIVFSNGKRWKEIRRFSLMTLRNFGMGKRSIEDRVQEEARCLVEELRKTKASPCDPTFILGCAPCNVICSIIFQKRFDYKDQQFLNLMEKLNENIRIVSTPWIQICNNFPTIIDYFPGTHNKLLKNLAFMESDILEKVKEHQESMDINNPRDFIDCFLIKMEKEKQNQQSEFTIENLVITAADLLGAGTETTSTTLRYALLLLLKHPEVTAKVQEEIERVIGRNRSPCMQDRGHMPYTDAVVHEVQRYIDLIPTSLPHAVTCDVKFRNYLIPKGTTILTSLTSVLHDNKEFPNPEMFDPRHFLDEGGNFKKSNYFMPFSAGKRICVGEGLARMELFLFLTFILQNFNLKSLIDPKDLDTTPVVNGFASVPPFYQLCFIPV
Series [8] has as its system Candida albicans. The series can be described thus: Inhibition of biofilm formation of fluconazole-resistant Candida albicans 103 after 48 hrs by XTT assay. Format: functional, organism-based. An outline of the steps: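 Biofilm formation by C. albicans SC5314 or 103 in presence of 2–64 μg/mL drug (fluconazole 64 μg/mL reference); quantified by XTT reduction as % of blank control; mean ± standard deviation of three independent experiments, ANOVA and Student t test.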
For orientation: Tetrazolium assays rely on reduction of a dye to a coloured formazan, in cell work by metabolically active cells.

For series [9], the system named is Candida albicans. The series can be described thus: Antifungal activity against fluconazole-resistant Candida albicans 100 after 24 hrs by serial dilution method. Format: functional. Conditions: Candida albicans, 100, 24 h.
In series [10] the target is T1, Cytochrome P450 3A4 (Homo sapiens, UniProt P08684). The series can be described thus: Inhibition of CYP3A4 in human liver microsomes assessed as midazolam conversion to 1'-hydroxy midazolam preincubated for 10 mins followed by NADPH addition measured after 15 mins by LC-MS/MS analysis. Format: ADME.
T1 sequence (P08684 whole entry): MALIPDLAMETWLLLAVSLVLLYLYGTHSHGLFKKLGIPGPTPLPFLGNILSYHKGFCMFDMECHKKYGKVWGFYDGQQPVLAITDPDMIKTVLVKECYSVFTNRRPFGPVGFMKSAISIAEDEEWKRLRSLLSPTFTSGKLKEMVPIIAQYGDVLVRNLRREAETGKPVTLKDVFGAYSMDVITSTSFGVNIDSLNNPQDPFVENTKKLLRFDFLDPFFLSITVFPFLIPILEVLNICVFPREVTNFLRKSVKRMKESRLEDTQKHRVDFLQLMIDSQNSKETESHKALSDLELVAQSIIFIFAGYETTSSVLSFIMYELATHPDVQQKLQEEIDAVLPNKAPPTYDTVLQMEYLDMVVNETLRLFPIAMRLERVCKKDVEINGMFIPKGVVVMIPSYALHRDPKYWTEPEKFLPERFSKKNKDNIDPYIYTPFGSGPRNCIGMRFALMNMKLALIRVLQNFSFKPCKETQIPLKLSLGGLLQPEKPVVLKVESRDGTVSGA
The next series relates to Candida parapsilosis. The series can be described thus: Antifungal activity against Candida parapsilosis ATCC 22019 after 24 hrs by serial dilution method. Format: functional. The following applies: Lodderomyces parapsilosis, ATCC 22019, 24 h.
For series [11], the system named is Candida albicans. As to the kind of experiment: Antifungal activity against fluconazole-resistant Candida albicans 100 after 24 hrs by serial dilution method in presence of fluconazole. Format: functional. Summed up:
as §2

Series [12] has as its system Candida albicans. As to the kind of experiment: Antifungal activity against fluconazole-sensitive Candida albicans SC5314 assessed as necrosis at 8 ug/ml after 8 hrs by TEM analysis. It is filed as functional, organism-based. Summed up: (§3)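 Transmission electron microscopy of C. albicans SC5314 cells exposed to 8 μg/mL for 8 h. Untreated cells and cells given fluconazole 8 μg/mL for 8 h served as controls. Cell wall layers, cytoplasmic density and vacuole shape were compared by eye.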

Series [13] has as its system Candida albicans. As to the kind of experiment: Antifungal activity against fluconazole-sensitive Candida albicans SC5314 assessed as change in ergosterol composition at 8 ug/ml after 24 hrs by GC-MS analysis (reference value: 90%). It is filed as functional. An outline of the steps: as §1
The target in another series is Cytochrome P450 2C19 (Homo sapiens, UniProt P33261). The series can be described thus: Inhibition of CYP2C19 in human liver microsomes assessed as S-mephenytoin conversion to 4'-hydroxy mephenytoin preincubated for 10 mins followed by NADPH addition measured after 15 mins by LC-MS/MS analysis. It is filed as ADME.
Chain of Cytochrome P450 2C19 (P33261 whole entry): as the sequence (P33261 whole entry) above
Another series deals with Pichia kudriavzevii. As to the kind of experiment: Antifungal activity against Candida krusei 0710397 after 7 days by serial dilution method. It is filed as functional. Conditions: Pichia kudriavzevii, 0710397, 168 h.
In series [14] the target is T1, Cytochrome P450 3A4. The series can be described thus: Inhibition of CYP3A4 in human liver microsomes assessed as testosterone conversion to 6-hydroxy testosterone preincubated for 10 mins followed by NADPH addition measured after 15 mins by LC-MS/MS analysis. It is filed as ADME.
A further series deals with CYP3A4 (Homo sapiens, UniProt P08684). As to the kind of experiment: Inhibition of CYP3A4 in human liver microsomes assessed as testosterone conversion to 6-hydroxy testosterone at 25 uM preincubated for 10 mins followed by NADPH addition measured after 15 mins by LC-MS/MS analysis relative to control. Format: ADME. Conditions: probe testosterone.
Chain of CYP3A4 (P08684 whole entry): as the sequence (P08684 whole entry) above
In series [15] the test system is Candida albicans. As to the kind of experiment: Inhibition of hyphal growth of fluconazole-sensitive Candida albicans SC5314 assessed as appearance of unicellular budding yeast form at 4 to 8 ug/ml after 16 hrs by light microscopic analysis. Format: functional, organism-based. Summed up:
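C. albicans SC5314 was grown in RPMI 1640 at 37 °C for 16 h, without compound or with 2–8 μg/mL. A fluconazole 8 μg/mL control was included. Cell morphology (hyphae, pseudohyphae, budding yeast) was then scored by microscopy.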

For series [16], the system named is Candida albicans. As to the kind of experiment: Antifungal activity against fluconazole-sensitive Candida albicans SC5314 assessed as reduction in cytoplasmic density at 8 ug/ml after 8 hrs by TEM analysis. Format: functional, organism-based. An outline of the steps:
as §3

A further series deals with Cryptococcus neoformans. As to the kind of experiment: Antifungal activity against Cryptococcus neoformans 32609 after 72 hrs by serial dilution method. It is filed as functional. The following applies: Cryptococcus neoformans, 32609, 72 h.

Chain of CYP2C9 (P11712 whole entry): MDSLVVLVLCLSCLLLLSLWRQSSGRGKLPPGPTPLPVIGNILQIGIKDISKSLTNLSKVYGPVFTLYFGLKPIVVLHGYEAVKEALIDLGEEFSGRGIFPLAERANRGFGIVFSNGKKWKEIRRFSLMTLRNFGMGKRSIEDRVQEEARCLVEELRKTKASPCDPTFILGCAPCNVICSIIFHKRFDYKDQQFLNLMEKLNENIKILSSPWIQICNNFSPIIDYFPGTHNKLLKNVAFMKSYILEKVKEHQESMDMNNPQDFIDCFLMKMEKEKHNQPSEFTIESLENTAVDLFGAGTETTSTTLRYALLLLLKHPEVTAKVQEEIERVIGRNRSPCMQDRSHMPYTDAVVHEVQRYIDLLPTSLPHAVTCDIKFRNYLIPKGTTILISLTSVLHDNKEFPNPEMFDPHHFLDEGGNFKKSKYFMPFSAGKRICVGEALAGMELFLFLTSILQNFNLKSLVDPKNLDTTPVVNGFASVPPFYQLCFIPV

For orientation: inhibition means the change of the read-out against control, counted positive when it falls. What is called MIC80 is an inhibitory concentration at the 80% level, which refers to growth in some studies and to a panel of isolates in others. A low value points to greater potency. By pIC50 is commonly meant the negative decadic logarithm of the IC50, by convention in mol/L. Regarding `Fc1ccc2c(c1)c1c(n2CCCOc2ccc(Cl)cc2)CCNC1`, the results for the inhibition at 0.25 h, 25 µM on CYP2C9, at CYP2C19 and at CYP3A4 were 36%, 33% and -35%, respectively. In addition, the MIC80 against Candida albicans [1] turned out to be 4 µg/mL (≈ 11.1 µM); in the series on Nannizzia gypsea, 1 µg/mL (≈ 2.79 µM); with Candida albicans [9], 4 µg/mL (≈ 11.1 µM); against Candida parapsilosis, 4 µg/mL (≈ 11.1 µM); with Pichia kudriavzevii, 4 µg/mL (≈ 11.1 µM); with Cryptococcus neoformans, 1 µg/mL (≈ 2.79 µM). The “growth inhibition (GI)” value with Candida albicans [2] and in the series on Candida albicans [15] was “Active” in each case. For the same molecule, the outcome in the series on Candida albicans [3] was inactive. Further, the values for the Activity in the series with Candida albicans [4] and in the series with Candida albicans [13] were 3.7% and 40.2%, respectively. The “fractional inhibitory concentration index (FICI)” value in the series on Candida albicans [5], in the series on Candida albicans [6], in the series on Candida albicans [7] and in the series on Candida albicans [11] was 0.252 each time. Moreover, the inhibition result with Candida albicans [8] was “Dose-dependent effect”. Also, the figures for the pIC50 at Cytochrome P450 3A4 [10], at Cytochrome P450 2C19 and at Cytochrome P450 3A4 [14] were 4.30, below 4.60 and 4.60, respectively. Further, the outcome in the series on Candida albicans [12] and in the series on Candida albicans [16] was Active.
